Data as given in ChEMBL document CHEMBL5649170, “Sustained microglial depletion with CSF1R inhibitor impairs parenchymal plaque development in an Alzheimer's disease model” (Nat Commun, 2019).
Calls of active or inactive are those of the source. The rule behind the calls is not given here.

What was measured:
Mus musculus [1] = assay: Antialzheimer activity in 5XFAD mouse assessed as appearance of CAA in […] cortex at 600 ppm administered as rodent chow starting from 1.5 months and measured after 5 months by immunolabeling based confocal microscopic analysis; format: functional, organism-based; conditions: route po, time 3.5 months
In short: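 5xFAD mice fed PLX3397 at 600 ppm in AIN-76A chow from 1.5 to 5 months of age; brain sections stained with Thio-S and immunolabeled for IBA1, imaged by confocal microscopy for vascular Thio-S deposits.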

[2] = Drug concentration in 5XFAD mouse brain at 75 ppm administered as rodent chow starting from 1.5 months and measured after 5 months; format: ADME, tissue-based; conditions: route po, time 3.5 months, read-out: Ct
In short: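 WT or 5xFAD mice were fed PLX3397 in AIN-76A chow at 600 ppm or 75 ppm from 1.5 to 5 months of age. Terminal brain and plasma drug concentrations were determined at study end.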

[3] = Toxicity in wildtype mouse assessed as average speed at 1200 ppm administered as rodent chow for 10 to 24 weeks by Open field test (reference value: 0.044 to 0.09 meter/s); conditions: in vivo, po, time 10-24 weeks
Mus musculus [4] = assay: Antialzheimer activity in 5XFAD mouse assessed as average speed at 1200 ppm administered as rodent chow for 10 to 24 weeks by Open field test (reference value: 0.024 to 0.076 meter/s); format: functional; conditions: route po, time 10-24 weeks
Mus musculus [5] = assay: Antialzheimer activity in wildtype mouse assessed as number of Iba positive cells per FOV in somatosensory cortex at 1200 ppm administered as rodent chow starting from 1.5 months and measured after 4 months (reference value: 304 to 351); format: functional; conditions: route po, time 2.5 months, 1825 h
[6] = target: Tyrosine-protein kinase Fes/Fps (Homo sapiens, UniProt P07332); assay: Inhibition of FES (unknown origin)
Sequence of Tyrosine-protein kinase Fes/Fps (P07332 whole entry): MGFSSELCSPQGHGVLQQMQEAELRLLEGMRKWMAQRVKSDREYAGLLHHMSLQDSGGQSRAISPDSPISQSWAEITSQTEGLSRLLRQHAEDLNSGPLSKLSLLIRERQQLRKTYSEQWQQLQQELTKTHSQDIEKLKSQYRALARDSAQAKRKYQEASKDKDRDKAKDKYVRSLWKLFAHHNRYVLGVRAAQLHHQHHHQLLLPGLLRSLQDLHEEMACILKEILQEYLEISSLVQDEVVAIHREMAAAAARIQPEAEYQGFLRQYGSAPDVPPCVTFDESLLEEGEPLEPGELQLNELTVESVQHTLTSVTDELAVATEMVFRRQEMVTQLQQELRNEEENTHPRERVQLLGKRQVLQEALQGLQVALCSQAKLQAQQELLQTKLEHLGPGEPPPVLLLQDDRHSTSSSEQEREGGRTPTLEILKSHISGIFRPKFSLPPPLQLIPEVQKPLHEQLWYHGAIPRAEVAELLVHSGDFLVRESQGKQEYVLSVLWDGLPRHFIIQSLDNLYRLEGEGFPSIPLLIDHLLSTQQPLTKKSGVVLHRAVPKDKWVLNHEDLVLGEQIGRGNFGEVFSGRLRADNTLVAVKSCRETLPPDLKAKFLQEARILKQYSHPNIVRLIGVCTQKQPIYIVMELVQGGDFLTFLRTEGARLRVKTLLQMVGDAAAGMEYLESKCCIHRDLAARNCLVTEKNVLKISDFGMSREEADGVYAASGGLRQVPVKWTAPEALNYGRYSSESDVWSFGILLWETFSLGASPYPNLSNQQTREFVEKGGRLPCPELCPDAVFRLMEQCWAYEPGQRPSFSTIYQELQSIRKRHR

[7] = Toxicity in wildtype mouse assessed as number of triads at 1200 ppm administered as rodent chow for 10 to 24 weeks by Y-maze test (reference value: 4 to 9); conditions: in vivo, po, time 10-24 weeks
[8] = Effect on Ctsd gene expression in wild type mouse thalamus at 1200 ppm administered as rodent chow starting from 1.5 months and measured after 7 months by RNA-Seq analysis (reference value: 123.974 to 159.747 RPKM); format: functional; conditions: route po, time 5.5 months, 4015 h
Mus musculus [9] = assay: Effect on APP processing pathway in 5XFAD mouse assessed as C-terminal PS1 protein signal intensity in cortex at 1200 ppm administered as rodent starting from 1.5 months and measured after 7 months (reference value: 42.868 to 145.444 %); format: functional; conditions: route po, time 5.5 months, 4015 h
[10] = target: Beta-adrenergic receptor kinase 1 (Homo sapiens, UniProt P25098); assay: Inhibition of ADRBK1 (unknown origin)
Sequence of Beta-adrenergic receptor kinase 1 (P25098 whole entry): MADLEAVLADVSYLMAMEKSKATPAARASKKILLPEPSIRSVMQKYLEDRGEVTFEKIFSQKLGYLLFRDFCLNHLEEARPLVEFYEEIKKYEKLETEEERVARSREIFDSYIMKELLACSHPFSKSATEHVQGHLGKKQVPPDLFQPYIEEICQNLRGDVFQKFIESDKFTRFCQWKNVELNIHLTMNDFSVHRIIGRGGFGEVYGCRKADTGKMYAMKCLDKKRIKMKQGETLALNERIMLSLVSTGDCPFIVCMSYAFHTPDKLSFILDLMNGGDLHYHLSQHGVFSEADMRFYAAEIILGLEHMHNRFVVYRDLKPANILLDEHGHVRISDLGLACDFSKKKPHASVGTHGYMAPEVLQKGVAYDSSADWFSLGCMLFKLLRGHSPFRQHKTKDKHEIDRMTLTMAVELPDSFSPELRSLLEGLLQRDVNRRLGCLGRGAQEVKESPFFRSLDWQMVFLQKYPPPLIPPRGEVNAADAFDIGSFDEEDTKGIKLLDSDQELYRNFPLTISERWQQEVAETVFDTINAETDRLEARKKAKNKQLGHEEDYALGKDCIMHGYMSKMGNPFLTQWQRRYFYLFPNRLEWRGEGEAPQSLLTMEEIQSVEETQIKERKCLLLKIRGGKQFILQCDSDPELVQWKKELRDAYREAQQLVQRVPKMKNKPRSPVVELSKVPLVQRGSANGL

[11] = Prevention of Nrg3 gene downregulation in 5XFAD mouse hippocampus assessed as percent change in Reads Per kilo base per Million mapped reads at 1200 ppm administered as rodent chow starting from 1.5 months and measured after 7 months by RNA-Seq analysis (reference value: 52.623 to 75.016 %); format: functional; conditions: route po, time 5.5 months, 4015 h
[12] = Effect on Siglech gene expression in wild type mouse thalamus at 1200 ppm administered as rodent chow starting from 1.5 months and measured after 7 months by RNA-Seq analysis (reference value: 2.864 to 4.605 RPKM); format: functional; conditions: route po, time 5.5 months, 4015 h
[13] = target: MAP/microtubule affinity-regulating kinase 3 (Homo sapiens, UniProt P27448); assay: Inhibition of MARK3 (unknown origin)
[14] = target: Ribosomal protein S6 kinase alpha-5 (Homo sapiens, UniProt O75582); assay: Inhibition of RPS6KA5 (unknown origin)
Sequence of Ribosomal protein S6 kinase alpha-5 (O75582 whole entry): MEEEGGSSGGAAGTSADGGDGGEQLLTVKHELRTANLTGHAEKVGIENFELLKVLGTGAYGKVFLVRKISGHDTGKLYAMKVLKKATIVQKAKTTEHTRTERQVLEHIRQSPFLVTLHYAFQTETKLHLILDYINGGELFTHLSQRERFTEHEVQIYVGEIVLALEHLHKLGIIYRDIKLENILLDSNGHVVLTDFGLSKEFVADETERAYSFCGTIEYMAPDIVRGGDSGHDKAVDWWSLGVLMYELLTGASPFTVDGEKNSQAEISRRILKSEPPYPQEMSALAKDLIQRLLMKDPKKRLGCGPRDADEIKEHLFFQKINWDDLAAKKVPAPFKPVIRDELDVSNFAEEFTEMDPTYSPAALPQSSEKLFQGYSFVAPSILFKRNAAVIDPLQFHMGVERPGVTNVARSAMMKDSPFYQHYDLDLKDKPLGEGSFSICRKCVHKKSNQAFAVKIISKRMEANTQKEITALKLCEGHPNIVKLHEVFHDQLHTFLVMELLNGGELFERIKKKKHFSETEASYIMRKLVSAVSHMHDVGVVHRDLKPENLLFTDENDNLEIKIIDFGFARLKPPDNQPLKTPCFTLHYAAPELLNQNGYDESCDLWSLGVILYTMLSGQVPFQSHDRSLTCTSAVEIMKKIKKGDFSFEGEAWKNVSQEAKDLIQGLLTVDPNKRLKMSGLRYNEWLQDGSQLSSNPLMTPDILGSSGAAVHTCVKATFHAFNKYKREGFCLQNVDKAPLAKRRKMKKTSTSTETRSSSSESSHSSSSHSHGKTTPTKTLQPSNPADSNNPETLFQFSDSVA

Mus musculus [15] = assay: Antialzheimer activity in 5XFAD mouse assessed as microglial elimination in cortex at 1200 ppm administered as rodent chow for 10 weeks by Thio-S staining based confocal microscopic analysis relative to control; format: functional; conditions: route po
In short: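 1.5-month-old 5xFAD mice fed 1200 ppm PLX5622 chow for 10 weeks; free-floating sections stained with Thio-S and immunolabeled for IBA1 (5% normal serum/0.2% Triton X-100 block, 60 min); confocal imaging of cortex and thalamus to assess remaining microglia.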

[16] = Effect on Clec7a gene expression in 5XFAD mouse cortex at 1200 ppm administered as rodent chow starting from 1.5 months and measured after 7 months by RNA-Seq analysis (reference value: 2.323 to 6.756 RPKM); format: functional; conditions: route po, time 5.5 months, 4015 h
In short: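 WT and 5xFAD mice were treated with 1200 ppm PLX5622 chow or control chow from 1.5 to 7 months of age. Brains were microdissected into cortex, hippocampus and thalamus, and RNA was extracted from tissue powder. Whole-transcriptome RNA-Seq libraries were sequenced, with n = 4 per group per region (48 samples).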

[17] = target: Serine/threonine-protein kinase PAK 6 (Homo sapiens, UniProt Q9NQU5); assay: Inhibition of PAK6 (unknown origin)
Sequence of Serine/threonine-protein kinase PAK 6 (Q9NQU5 whole entry): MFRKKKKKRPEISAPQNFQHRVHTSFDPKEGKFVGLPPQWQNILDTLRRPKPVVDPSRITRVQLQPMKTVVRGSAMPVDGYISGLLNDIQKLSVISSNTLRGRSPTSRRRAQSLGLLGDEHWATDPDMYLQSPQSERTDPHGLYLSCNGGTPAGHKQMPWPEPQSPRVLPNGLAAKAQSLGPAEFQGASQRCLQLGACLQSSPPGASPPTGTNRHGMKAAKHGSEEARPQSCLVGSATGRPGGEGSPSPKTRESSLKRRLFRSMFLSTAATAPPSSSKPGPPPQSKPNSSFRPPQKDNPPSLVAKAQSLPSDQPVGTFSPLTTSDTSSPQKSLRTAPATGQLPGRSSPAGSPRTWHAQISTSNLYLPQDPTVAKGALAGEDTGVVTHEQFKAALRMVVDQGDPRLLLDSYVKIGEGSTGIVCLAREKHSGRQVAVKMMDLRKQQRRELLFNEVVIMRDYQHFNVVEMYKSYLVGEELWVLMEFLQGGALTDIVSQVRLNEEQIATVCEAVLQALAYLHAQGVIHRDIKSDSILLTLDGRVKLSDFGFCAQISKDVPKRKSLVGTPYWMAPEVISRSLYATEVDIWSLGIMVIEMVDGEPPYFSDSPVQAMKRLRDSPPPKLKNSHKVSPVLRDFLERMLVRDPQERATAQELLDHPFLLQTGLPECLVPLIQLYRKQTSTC

[18] = target: G protein-coupled receptor kinase 6 (Homo sapiens, UniProt P43250); assay: Inhibition of GRK6 (unknown origin)
Sequence of G protein-coupled receptor kinase 6 (P43250 whole entry): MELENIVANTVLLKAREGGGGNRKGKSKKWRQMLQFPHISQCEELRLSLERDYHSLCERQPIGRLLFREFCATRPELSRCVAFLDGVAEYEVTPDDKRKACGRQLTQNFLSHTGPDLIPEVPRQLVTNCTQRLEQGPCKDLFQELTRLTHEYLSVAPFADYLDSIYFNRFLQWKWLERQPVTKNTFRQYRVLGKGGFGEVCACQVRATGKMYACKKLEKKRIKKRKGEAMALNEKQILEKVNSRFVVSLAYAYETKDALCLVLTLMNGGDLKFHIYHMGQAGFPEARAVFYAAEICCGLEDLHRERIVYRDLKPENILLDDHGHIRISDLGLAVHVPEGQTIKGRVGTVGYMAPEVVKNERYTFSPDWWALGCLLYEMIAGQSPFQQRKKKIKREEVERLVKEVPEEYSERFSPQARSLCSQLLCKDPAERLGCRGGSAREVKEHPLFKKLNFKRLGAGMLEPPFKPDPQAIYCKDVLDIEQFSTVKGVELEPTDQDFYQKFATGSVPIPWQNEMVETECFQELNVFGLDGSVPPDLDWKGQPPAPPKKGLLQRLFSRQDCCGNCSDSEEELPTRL

[19] = target: PI3-kinase p110-delta/p85-alpha (Homo sapiens, UniProt O00329); assay: Inhibition of PIK3CD/PIK3R1 (unknown origin); format: protein-complex assay
[20] = AUC (0 to infinity) in female rat at 1.13 mg/kg, iv administered as single dose; format: ADME, organism-based; conditions: in vivo
[21] = target: MAP kinase-activated protein kinase 3 (Homo sapiens, UniProt Q16644); assay: Inhibition of MAPKAPK3 (unknown origin)
Sequence of MAP kinase-activated protein kinase 3 (Q16644 whole entry): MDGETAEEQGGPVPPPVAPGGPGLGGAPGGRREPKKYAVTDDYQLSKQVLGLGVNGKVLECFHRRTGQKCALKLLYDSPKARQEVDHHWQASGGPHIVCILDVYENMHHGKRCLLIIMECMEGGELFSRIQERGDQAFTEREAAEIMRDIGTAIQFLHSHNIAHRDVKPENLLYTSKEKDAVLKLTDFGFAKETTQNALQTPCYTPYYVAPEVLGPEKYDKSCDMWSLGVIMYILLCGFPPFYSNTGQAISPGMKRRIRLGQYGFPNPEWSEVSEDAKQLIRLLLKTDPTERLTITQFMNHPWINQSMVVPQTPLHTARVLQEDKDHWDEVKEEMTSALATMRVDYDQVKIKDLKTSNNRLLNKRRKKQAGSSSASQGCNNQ

Ephrin type-B receptor 3 = Ephrin type-B receptor 3 (Homo sapiens, UniProt P54753); assay: Inhibition of EPHB3 (unknown origin)
Sequence of Ephrin type-B receptor 3 (P54753 whole entry): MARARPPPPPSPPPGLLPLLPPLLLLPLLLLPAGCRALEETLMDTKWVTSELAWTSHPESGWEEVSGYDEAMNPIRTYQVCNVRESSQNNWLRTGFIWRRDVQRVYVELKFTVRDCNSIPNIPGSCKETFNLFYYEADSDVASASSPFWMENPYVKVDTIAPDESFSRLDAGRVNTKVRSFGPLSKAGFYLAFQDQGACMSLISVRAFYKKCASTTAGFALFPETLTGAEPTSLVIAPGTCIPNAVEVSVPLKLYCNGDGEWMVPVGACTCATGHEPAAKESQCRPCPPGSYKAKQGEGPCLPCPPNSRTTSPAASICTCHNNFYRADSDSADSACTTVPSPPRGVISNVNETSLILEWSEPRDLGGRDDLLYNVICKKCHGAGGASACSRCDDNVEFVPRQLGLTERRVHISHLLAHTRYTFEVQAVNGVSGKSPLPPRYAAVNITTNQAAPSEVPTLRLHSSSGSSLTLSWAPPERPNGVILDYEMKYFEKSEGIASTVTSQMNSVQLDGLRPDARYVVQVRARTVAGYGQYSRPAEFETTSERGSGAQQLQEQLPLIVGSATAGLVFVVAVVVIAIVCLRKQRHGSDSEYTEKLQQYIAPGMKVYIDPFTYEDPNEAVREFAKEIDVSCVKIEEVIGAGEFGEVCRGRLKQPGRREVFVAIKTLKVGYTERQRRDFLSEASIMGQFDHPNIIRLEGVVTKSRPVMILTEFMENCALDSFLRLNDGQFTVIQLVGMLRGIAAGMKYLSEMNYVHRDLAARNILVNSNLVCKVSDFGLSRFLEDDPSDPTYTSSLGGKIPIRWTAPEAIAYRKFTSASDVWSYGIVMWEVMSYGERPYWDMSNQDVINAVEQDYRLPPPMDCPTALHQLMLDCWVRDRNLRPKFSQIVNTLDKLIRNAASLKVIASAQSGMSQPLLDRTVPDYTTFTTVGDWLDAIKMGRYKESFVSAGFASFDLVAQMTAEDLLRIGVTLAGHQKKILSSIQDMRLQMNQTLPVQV

Mus musculus [22] = assay: Prevention of Apc gene downregulation in 5XFAD mouse hippocampus at 1200 ppm administered as rodent chow starting from 1.5 months and measured after 7 months by Nanostring analysis; format: functional, tissue-based; conditions: route po, time 5.5 months
Mus musculus [23] = assay: Antialzheimer activity in 5XFAD mouse assessed as amyloidbeta42 level in detergent insoluble thalamus fraction measured per microgram protein at 1200 ppm administered as rodent chow starting from 1.5 months and measured after 4 months by ELISA (reference value: 181082 to 7435203 pg); format: functional; conditions: route po, time 2.5 months, 1825 h
In short: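 PLX5622 at 1200 ppm in chow given to 5xFAD mice from 1.5 months to 4 or 7 months of age; cortex and thalamus homogenized in TPER (detergent-soluble), pellets re-homogenized in 70% formic acid and spun 100,000 g, 1 h, 4 °C (insoluble); protein by Bradford/Lowry; Aβ species measured by Meso Scale electrochemiluminescence immunoassay, normalized to protein; n = 7–8 per group at 7 months.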

[24] = target: Mitogen-activated protein kinase 12 (Homo sapiens, UniProt P53778); assay: Inhibition of MAPK12 (unknown origin)
[25] = target: Casein kinase II subunit alpha' (Homo sapiens, UniProt P19784); assay: Inhibition of CSNK2A2 (unknown origin)
[26] = target: Receptor-type tyrosine-protein kinase FLT3 (Homo sapiens, UniProt P36888); assay: Inhibition of FLT3 (unknown origin) in presence of ATP by enzymatic assay

## FC(F)(F)c1ccc(CNc2ccc(Cc3c[nH]c4ncc(Cl)cc34)cn2)cn1 [PEXIDARTINIB]
Mus musculus [1]
  Activity: Active
[2]
  concentration at 2555 h: 600 nM

## COc1ncc(F)cc1CNc1ccc(Cc2c[nH]c3ncc(C)cc23)c(F)n1 [PLX-5622]
[3]
  Activity: 0.03 meter/s
Mus musculus [4]
  Activity: 0.03 meter/s
Mus musculus [5]
  Activity: 0
[6]
  IC50: > 1 µM
[7]
  Activity: 3
[8]
  Activity: 100.931 RPKM
Mus musculus [9]
  Activity: 12.015%
[10]
  IC50: > 1 µM
[11]
  Activity: 86.32%
[12]
  Activity: 0 RPKM
[13]
  IC50: > 1 µM
[14]
  IC50: > 1 µM
Mus musculus [15]
  Activity: >99%
[16]
  Activity: 0.051 RPKM
[17]
  IC50: > 1 µM
[18]
  IC50: > 1 µM
[19]
  IC50: > 1 µM
[20]
  AUC(0-inf): 5110 ng·h/mL
[21]
  IC50: > 1 µM
Ephrin type-B receptor 3
  IC50: > 1 µM
Mus musculus [22]
  Activity: Active
Mus musculus [23]
  Activity: 117968.4 pg
[24]
  IC50: > 1 µM
[25]
  IC50: > 1 µM
[26]
  IC50: 0.39 µM
